Assay results taken from article PMC11561146 (Communications Biology, 2024).
“Also recorded” adds a separate entry of the source.

Columns and labels:
[1] = test system: heme bound to TrK13-R539T; test: Detection of AAS by HPLC, protein-bound heme after G-25 desalting; type: biochemical, Plasmodium falciparum; details: heme-TrK13 mixture desalted (G-25) before ART addition
How it was run: (§1)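 Recombinant TrK13 protein (10 µM) was incubated with 60 µM reduced heme for 30 min at 37°C. Unbound heme was removed on a G-25 desalting column, then 72 µM test compound was added for another 30 min. Products were separated on a C4 column at 1 mL/min with 0.05% TFA water/acetonitrile (A/B 63/37 to 52/48 over 15 min, then 15 min hold). Detection was at 410 nm. AAS was expressed as a percentage of heme peak area (AUC); mean ± SD, three independent experiments.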

heme-BSA complex = heme-BSA complex (Bos taurus, UniProt P02769); test: Detection of AAS by UV-visible spectrophotometry; type: biochemical; details: ART, 30 min
heme-BSA complex, sequence (P02769 25-607, one chain of several): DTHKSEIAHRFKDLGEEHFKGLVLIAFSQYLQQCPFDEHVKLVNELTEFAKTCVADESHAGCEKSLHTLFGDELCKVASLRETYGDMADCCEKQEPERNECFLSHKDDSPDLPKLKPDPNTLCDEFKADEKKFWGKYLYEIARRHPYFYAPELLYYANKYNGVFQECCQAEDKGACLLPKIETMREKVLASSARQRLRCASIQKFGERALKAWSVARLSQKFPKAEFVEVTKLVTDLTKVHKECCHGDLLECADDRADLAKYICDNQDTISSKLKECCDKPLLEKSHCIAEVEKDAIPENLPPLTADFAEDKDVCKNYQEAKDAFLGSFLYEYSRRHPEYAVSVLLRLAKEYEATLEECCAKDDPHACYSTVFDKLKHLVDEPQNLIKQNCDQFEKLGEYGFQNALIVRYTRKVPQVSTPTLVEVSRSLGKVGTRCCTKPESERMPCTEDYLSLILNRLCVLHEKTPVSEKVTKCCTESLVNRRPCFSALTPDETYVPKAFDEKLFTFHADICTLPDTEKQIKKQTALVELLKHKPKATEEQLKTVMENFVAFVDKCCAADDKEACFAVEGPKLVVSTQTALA
How it was run: (§2)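 Purified recombinant protein (10 µM) is incubated for 1 h at room temperature with or without equimolar dithionite-reduced heme (or Zn-PPIX). It is then desalted on a G-25 spin column to remove unbound heme. The >5 kDa eluate is incubated with 200 µM ART or DOA for 30 min. Spectra are scanned at 250–700 nm for the Soret peak, with no-heme and no-ART controls.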

heme bound to TrK13-WT = test: Detection of AAS by HPLC, protein-bound heme after G-25 desalting; type: biochemical, Plasmodium falciparum; details: heme-TrK13 mixture desalted (G-25) before ART addition
How it was run: as §1

heme-bound TrK13-A578S = test: Detection of AAS by UV-visible spectrophotometry; type: biochemical, Plasmodium falciparum; details: 200 µM ART, 30 min
How it was run: as §2

heme-TrK13-C580Y complex = test: Detection of AAS by UV-visible spectrophotometry; type: biochemical, Plasmodium falciparum; details: 200 µM ART, 30 min
How it was run: as §2

heme-TrK13-R539T complex = test: Detection of AAS by UV-visible spectrophotometry; type: biochemical, Plasmodium falciparum; details: 200 µM ART, 30 min
How it was run: as §2

TrK13-WT [2] = target: T1, TrK13-WT (Plasmodium falciparum, UniProt Q8IDQ2); test: UV-visible spectrophotometry of heme binding
T1 sequence (Q8IDQ2 189-726): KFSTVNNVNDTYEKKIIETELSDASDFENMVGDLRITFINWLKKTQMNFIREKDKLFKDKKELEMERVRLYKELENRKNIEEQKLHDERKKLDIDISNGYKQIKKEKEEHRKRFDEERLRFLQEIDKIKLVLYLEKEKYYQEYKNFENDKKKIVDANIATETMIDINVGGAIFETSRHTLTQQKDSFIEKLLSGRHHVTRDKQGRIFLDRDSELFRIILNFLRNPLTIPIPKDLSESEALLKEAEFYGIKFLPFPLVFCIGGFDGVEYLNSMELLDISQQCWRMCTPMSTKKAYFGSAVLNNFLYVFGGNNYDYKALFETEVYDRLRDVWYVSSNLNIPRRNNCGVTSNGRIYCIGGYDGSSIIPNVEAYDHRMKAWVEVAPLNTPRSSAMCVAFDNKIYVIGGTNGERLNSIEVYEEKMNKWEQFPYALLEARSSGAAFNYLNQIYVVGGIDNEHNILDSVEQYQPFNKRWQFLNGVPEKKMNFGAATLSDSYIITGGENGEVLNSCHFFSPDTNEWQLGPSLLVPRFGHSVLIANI

heme-bound TrK13-WT = test: Detection of AAS by UV-visible spectrophotometry; type: biochemical, Plasmodium falciparum; details: for increase in the intensity of the 380 nm peak vs heme-bound protein without ART: 200 µM ART or DOA, 30 min, after G-25 desalting
[3] = Detection of ART activated species; type: biochemical; details: heme: ART or derivative 1:1.20, 30 min, reducing conditions
How it was run: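 Heme under reducing conditions was reacted with test compound for 30 min, with no protein. Mixtures were run on a C4 column at 1 mL/min using a 0.05% TFA water/acetonitrile gradient (A/B 63/37 to 52/48 over 15 min, then 15 min hold), with Soret detection at 410 nm. Free heme and AAS peaks were integrated, and AAS was given as a percentage of heme by AUC; mean ± SD, three independent experiments.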

heme-PfHRP2 complex = test: Detection of AAS by UV-visible spectrophotometry; type: biochemical, Plasmodium falciparum; details: ART, 30 min
[4] = test system: recombinant TrK13-WT protein; test: Ferene S colorimetric assay of iron binding; design: species or system Plasmodium falciparum; details: TrK13-WT 5 μM, 30-times molar excess (150 μM) FAS, G-25 desalted
[5] = test system: TrK13-QNG (E688Q-E691N-H697G); test: Ferene S colorimetric assay of iron binding; design: species or system Plasmodium falciparum; details: Ferene S assay with FAS
[6] = test system: recombinant TrK13-WT protein; test: UV-visible spectrophotometry of TrK13-WT with metal salts; type: binding, Plasmodium falciparum; details: TrK13-WT 5 μM, metal salt 500 μM (100-times molar excess)
TrK13-WT [7] = target: T1, TrK13-WT; type: binding; details: TrK13-WT 10 µM, 10-fold molar excess of competitor
How it was run: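 TrK13-WT (10 µM) was preincubated for 1 h at RT with 100 µM reduced heme or a heme analog. Hemin-agarose beads (50% v/v suspension) were then added for 1 h at RT, rotating, in MOPS pH 7.4. Beads were washed five times with MOPS. Bound protein was eluted in Laemmli buffer and resolved by SDS-PAGE with Coomassie staining. Band pixel intensity was expressed relative to the no-competitor band, set as 100%.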

TrK13-C580Y = target: T2, TrK13-C580Y (Plasmodium falciparum, UniProt Q8IDQ2, C580Y); test: Tryptophan fluorescence quenching by heme; type: binding
T2 sequence (Q8IDQ2 189-726 C580Y): T1 sequence (Q8IDQ2 189-726)

TrK13-R539T = target: T3, TrK13-R539T (Plasmodium falciparum, UniProt Q8IDQ2, R539T); test: Tryptophan fluorescence quenching by heme; type: binding
T3 sequence (Q8IDQ2 189-726 R539T): T1 sequence (Q8IDQ2 189-726)

TrK13-A578S = target: T4, TrK13-A578S (Plasmodium falciparum, UniProt Q8IDQ2, A578S); test: Tryptophan fluorescence quenching by heme; type: binding
T4 sequence (Q8IDQ2 189-726 A578S): T1 sequence (Q8IDQ2 189-726)

TrK13-WT [8] = target: T1, TrK13-WT; test: Tryptophan fluorescence quenching by heme; type: binding
[9] = protein 10 µM, heme 0–5 µM, excitation 295 nm
[10] = tryptophan fluorescence quenching

**Q.** With `C[C@@H]1CC[C@H]2[C@@H](C)C(=O)O[C@@H]3O[C@@]4(C)CC[C@@H]1[C@]32OO4` [ART, artemisinin] as the compound, how does the “Percentage of AAS versus heme (area under the curve)” value [1] read?
**A.** ~ 30%

**Q.** And the “AAS formation (peak absorbance at 380 nm)” value (heme-BSA complex)?
**A.** no AAS formation

**Q.** What about the “Percentage of AAS versus heme (area under the curve)” value (heme bound to TrK13-WT) of the same compound?
**A.** ~ 50%

**Q.** And the “increase in peak intensity at 380 nm” value (heme-bound TrK13-A578S)?
**A.** ~ 176%

**Q.** What about the “increase in peak intensity at 380 nm” value (heme-TrK13-C580Y complex) of the same compound?
**A.** barely detectable increase

**Q.** And the “increase in peak intensity at 380 nm” value (heme-TrK13-R539T complex)?
**A.** barely detectable increase

**Q.** What about the “changes in the spectral profile of TrK13-WT at 250–700 nm (direct interaction)” value (TrK13-WT [2]; TrK13-WT 10 µM with excess (200 µM) ART, no heme) of the same compound?
**A.** no visible changes

**Q.** What about the “increase in the intensity of the 380 nm peak vs heme-bound protein without ART” value (heme-bound TrK13-WT) of the same compound?
**A.** ~ 42%

**Q.** What about the “increment in the 380 nm absorbance peak after addition of ART” value (heme-bound TrK13-WT; Fe^3+ hemin not pre-reduced to Fe^2+ heme) of the same compound?
**A.** No increment

**Q.** What about the “AAS peaks in the HPLC chromatogram at 410 nm” value [3] of the same compound?
**A.** additional peaks

**Q.** And the “AAS formation (peak absorbance at 380 nm)” value (heme-PfHRP2 complex)?
**A.** no AAS formation

**Q.** For `C[C@H]1[C@@H](O)O[C@@H]2O[C@@]3(C)CC[C@H]4[C@H](C)CC[C@@H]1[C@@]24OO3` [DHA, dihydroartemisinin], which “AAS peaks in the HPLC chromatogram at 410 nm” value [3] is on record?
**A.** additional peaks

**Q.** For `C[C@@H]1CC[C@H]2[C@@H](C)C(=O)O[C@@H]3O[C@@]4(C)CC[C@@H]1[C@]32O4` [DOA, deoxyartemisinin], which “increase in the intensity of the 380 nm peak vs heme-bound protein without ART” value (heme-bound TrK13-WT) is on record?
**A.** no increase; also recorded: no hyperchromic shift

**Q.** For `O=S(=O)([O-])[O-].O=S(=O)([O-])[O-].[Fe+2].[NH4+].[NH4+]` [FAS, ferrous ammonium sulfate], which “increase in the absorbance at 595 nm in the eluate vs FAS alone or TrK13-WT alone controls” value [4] is on record?
**A.** Approximately 10 fold

**Q.** What about the “reduction in absorbance at 595 nm in TrK13-QNG compared to TrK13-WT” value [5] of the same compound?
**A.** ~ 33%

**Q.** And the “increase in the absorbance of TrK13-WT at 280 nm relative to TrK13-WT alone (no salts)” value [6]?
**A.** 5.82 times

**Q.** For `O=S(=O)([O-])[O-].O=S(=O)([O-])[O-].[Fe+3].[NH4+]` [FES, ferric ammonium sulfate], which “increase in the absorbance of TrK13-WT at 280 nm relative to TrK13-WT alone (no salts)” value [6] is on record?
**A.** 12.84 times

**Q.** For `C=CC1=C(C)c2cc3[nH]c(cc4nc(cc5[nH]c(cc1n2)c(C)c5CCC(=O)O)C(CCC(=O)O)=C4C)c(C)c3C=C` [PPIX, protoporphyrin IX], which “inhibition of TrK13-WT binding to hemin-agarose beads” value (TrK13-WT [7]) is on record?
**A.** ~ 50%

**Q.** Which results are given for `C=CC1=C(C)c2cc3[n-]c(cc4[n-]c(cc5nc(cc1n2)C(C)=C5C=C)c(C)c4CCC(=O)O)c(CCC(=O)O)c3C.[Zn+2]` [Zn-PPIX]?
**A.** inhibition of TrK13-WT binding to hemin-agarose beads (TrK13-WT [7]): ~ 65%; increase in absorbance at 380 nm on ART addition, Zn-PPIX instead of heme (heme-bound TrK13-WT; TrK13-WT with Zn-PPIX, then ART): no increase

**Q.** For `C=CC1=C(C)c2cc3[nH]c(cc4nc(cc5[nH]c(cc1n2)c(C)c5C=C)C(C)=C4CCC(=O)O)c(CCC(=O)O)c3C.[Fe+3]` [heme, ferrous protoporphyrin IX], which “Stern-Volmer quenching constant (KSV)” value (TrK13-C580Y; [9]) is on record?
**A.** 1.75 µM⁻¹

**Q.** What about the “Association constant (Ka)” value (TrK13-C580Y; [10]) of the same compound?
**A.** 1.47E + 07 M^-1

**Q.** And the “Stern-Volmer quenching constant (KSV)” value (TrK13-R539T; [9])?
**A.** 1.17 µM⁻¹

**Q.** And the “Association constant (Ka)” value (TrK13-R539T; [10])?
**A.** 7.86E + 07 M^-1

**Q.** What about the “Stern-Volmer quenching constant (KSV)” value (TrK13-A578S; [9]) of the same compound?
**A.** 0.66 µM⁻¹

**Q.** And the “Association constant (Ka)” value (TrK13-A578S; [10])?
**A.** 2.88E + 11 M^-1

**Q.** What about the “Stern-Volmer quenching constant (KSV)” value (TrK13-WT [8]; [9]) of the same compound?
**A.** 0.59 µM⁻¹

**Q.** What about the “Association constant (Ka)” value (TrK13-WT [8]; [10]) of the same compound?
**A.** 1.35E + 11 M^-1

**Q.** And the Kd (TrK13-WT [2]; read-out: Kd (double reciprocal plot of 1/ΔA versus 1/[heme]), TrK13-WT 10 µM titrated with heme 0-26 µM, G25 desalted)?
**A.** 0.03622 ± 0.0001 µM
